Compounds with a hit are over-represented: about 3.5% of the library has one in this group of screens.
MrgX1 antagonist – blocks BAM8-22 activation of human MrgX1 receptor; Q96LB2; MRGX1-HEK293 calcium flux, Fluo-4, BAM8-22 antagonism; active compounds read low; B-score at 10 µM; 310,000 compounds, 1.3% hits;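 active means calcium-response B-score plate-corrected more than 3 library SD below zero, starting fluorescence within 5 deviations, no agonist response on first addition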;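 further: peak minus trough fluorescence over baseline after final BAM8-22 challenge near maximal dose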
Target sequence (Q96LB2 whole entry, looked up): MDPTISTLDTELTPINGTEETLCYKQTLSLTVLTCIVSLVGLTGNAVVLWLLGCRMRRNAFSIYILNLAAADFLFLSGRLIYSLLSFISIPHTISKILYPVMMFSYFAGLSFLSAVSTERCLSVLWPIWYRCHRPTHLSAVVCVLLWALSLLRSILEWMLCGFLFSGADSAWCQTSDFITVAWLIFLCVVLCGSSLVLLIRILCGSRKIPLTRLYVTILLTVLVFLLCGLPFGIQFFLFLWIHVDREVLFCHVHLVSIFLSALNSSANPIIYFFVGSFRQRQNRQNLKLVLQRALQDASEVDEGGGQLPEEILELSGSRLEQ
RGS4 inh – human RGS4 inhibition; P49798; HEK293 M3R/RGS4 inducible, Fluo-4 calcium flux; active compounds read high; triggered by carbachol at its EC20; B-score at 10 µM; 310,000 compounds, 0.45% hits;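 active means B-score, a plate-corrected calcium signal, over three deviations above library mean, with baseline fluorescence within five deviations of library mean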;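 further: RGS4 expression induced by doxycycline in cells with stable M3 receptor; B-score is computed from the integrated fluorescence ratio over baseline after carbachol; higher B-score means a larger calcium signal and so more RGS4 inhibition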
Target sequence (P49798 whole entry, looked up): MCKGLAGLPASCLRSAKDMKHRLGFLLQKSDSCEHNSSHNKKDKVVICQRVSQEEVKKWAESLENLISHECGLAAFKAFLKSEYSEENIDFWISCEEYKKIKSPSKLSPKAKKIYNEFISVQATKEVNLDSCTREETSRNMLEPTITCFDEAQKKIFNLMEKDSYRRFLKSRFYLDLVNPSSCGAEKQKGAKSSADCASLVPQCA
MrgX1 PAM – allosterically activates human MrgX1 receptor signaling | MrgX1-HEK293, Fluo-4 calcium flux, FDSS; active compounds read high | B-score at 10 µM | 310,000 compounds, 0.63% hits;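 active means plate-corrected calcium response at least 3 library SD above typical, normal starting fluorescence, not activating the receptor alone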;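 further: compound read alongside a low EC10 to EC30 dose of BAM8-22 agonist; peak minus trough fluorescence over baseline measured at the second addition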
MrgX1 ag – human MrgX1 receptor agonism, primary screen | Q96LB2 | MrgX1-HEK293 cells, Fluo-4 calcium fluorescence, agonist mode; active compounds read high | B-score at 10 µM | 310,000 compounds, 0.44% hits | AID 588627;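 active means calcium response B-score plate-corrected fluorescence ratio at least 3 library SD, with starting fluorescence B-score inside 5 SD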
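Assay system: stable human MrgX1 HEK293 cell line. Quantity: 15,000 cells per well. Schedule: cells plated overnight, dye loaded 0.5 h 37 °C, 0.5 h room temperature. Detection: Fluo-4 NW calcium-flux fluorescence, kinetic read. Read-out basis: peak-minus-minimum fluorescence over baseline, converted to B scores. Control set: positive and negative control wells on each plate.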
RGS4 pot – RGS4 potentiation or activation; HEK293 M3R/inducible RGS4, carbachol calcium flux Fluo4; active compounds read low; B-score at 10 µM; 310,000 compounds, 0.92% hits; AID 463111;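 active means B-score of the integrated calcium signal more than 4 SD below the library mean, with starting fluorescence not abnormally high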;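 further: negative B-score means reduced calcium response which marks RGS4 activation or potentiation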
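System: HEK293 FlpIn-TREx cells, stable M3R, doxycycline-inducible RGS4. Timing: overnight RGS4 induction, 30 min dye load 37 °C, 20 min compound RT. Also added: carbachol, ECmax concentration. Measured by: Fluo4 fluorescence kinetic imaging of calcium. Evaluation: integrated calcium ratio converted to B score.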
RGS4 activ val – RGS4 activation, validation assay; shares compounds with RGS4 pot; HEK293 M3R/RGS4 inducible, carbachol calcium flux Fluo4; inhibition, % at 10 µM; 1,100 compounds, 89% hits; AID 602282;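 active means inhibition above 3 SD of the buffer control wells, cut at about 41% in these data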;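 further: signal is the integrated peak-minus-minimum Fluo4 fluorescence over baseline ratio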
M3R Ca counter – RGS4 activator counter-screen hit in non-induced cells; inhibition, % at 10 µM; shares compounds with RGS4 pot; AID 602283; 1,100 compounds, 82% hits; HEK293 M3R non-induced RGS4, Fluo4 calcium flux; after carbachol challenge at its EC90;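 active means inhibition exceeding 3 SD of buffer-only control wells, cut at about 26% in these data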;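 further: percent drop in integrated peak-minus-baseline over baseline Fluo4 ratio after carbachol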
Hits are given with their value; . = inactive; / = not tested or not shown.

SMILES	MrgX1 antagonist	RGS4 inh	MrgX1 PAM	MrgX1 ag	RGS4 pot	RGS4 activ val	M3R Ca counter
c1ccc(OCc2ccc(CCCN3CCOCC3)cc2)cc1	.	.	.	.	-8.06	57.5	83.8
CC(=O)NCCn1c(SCC(=O)NCC2CCCO2)nc2ccccc2c1=O (configuration not stated)	.	.	.	.	.	/	/
O=[N+]([O-])c1ccc(O)c(C=Nc2ccc3c(c2)OCCO3)c1	.	.	.	.	.	/	/
O=C(NC1(O)C(=O)c2ccccc2C1=O)c1ccc(C(F)(F)F)cc1	.	.	.	.	-7.64	.	.
CC(=O)/C(C(=N)N1CCN(C(c2ccccc2)c2ccccc2)CC1)=C(\C)O	.	.	.	.	-9.24	81.0	83.8
CCOc1cc(/C=C2\C(=N)N3N=C(N4CCCCC4)SC3=NC2=O)ccc1OC(=O)c1ccco1	.	.	.	.	.	/	/
CCc1cc2c(N3CCN(C(=O)c4ccco4)CC3)ncnc2s1	.	.	.	.	.	/	/
c1ccc(-c2nnc(SCc3cn4ccsc4n3)o2)cc1	.	.	.	.	.	/	/
CCOC(=O)c1sc(NC(=O)CSc2nnc(-c3ccco3)n2CC)c(C(=O)OCC)c1C	.	.	.	.	-18.3	92.0	91.3
NC(=O)C1CCN(c2cc(Cl)nc(N)n2)CC1	.	.	.	.	.	/	/
c1ccc(COc2ccc(OCCCN3CCCCC3)cc2)cc1	.	.	.	.	-7.71	90.0	62.8
O=C(CN1CCCCC1)N1CCCc2ccccc21	.	.	.	.	.	/	/
COc1ccc(-c2cc(C(=O)N3CCCCCC3)c3ccccc3n2)c(OC)c1	.	.	.	.	.	/	/
O=C(O)c1cccc(NC(=S)NC(=O)c2ccc(-c3ccc(Cl)cc3)o2)c1	.	.	.	.	.	/	/
Cc1nc(N2CCN(c3ccccc3O)CC2)c2c(-c3ccccc3)csc2n1	.	.	.	.	-11	90	34
CC(CCc1ccccc1)NC(=O)COC(=O)C1=COCCO1 (configuration not stated)	.	.	.	.	.	/	/
Cc1cccc(S(=O)(=O)N2CCN(Cc3ccc4c(c3)OCO4)CC2)c1	.	.	.	.	-10	68	84
CCCOCc1ccc(O)c2ncccc12	.	.	.	.	.	/	/
CCOc1ccccc1N1CCN(c2ncnc3scc(-c4ccc(OC)cc4)c23)CC1	.	.	.	.	-11	90	43
CS(=O)(=O)N1CCCC(C(=O)Nc2ccc(F)cc2F)C1 (configuration not stated)	.	.	.	.	.	/	/
CCOC(=O)CSc1nc(C2CC2)cc(-c2ccc(F)cc2)c1C#N	.	.	.	.	-8.5	66	.
COc1ccc(-c2cc(C(=O)N3CCN(c4ccccc4F)CC3)c3ccccc3n2)c(OC)c1	.	.	.	.	-8.4	56	.
CCn1c2ccccc2c2cc(/C=N/n3c(-c4cc(C)[nH]n4)n[nH]c3=S)ccc21	.	.	.	.	-7.8	70	42
COc1ccc(C)cc1C(=O)CCC(=O)NC1CCCCC1	.	.	.	.	.	/	/
CN(C)CCN(C(=O)c1ccc(C(=O)c2ccccc2)cc1)c1nc2cc3c(cc2s1)OCCO3	.	.	.	.	-9.05	90.0	74.3
SMILES	MrgX1 antagonist	RGS4 inh	MrgX1 PAM	MrgX1 ag	RGS4 pot	RGS4 activ val	M3R Ca counter
CCCCn1c(-c2csc(CCC)c2)n[nH]c1=S	.	.	.	.	-12	58	84
COc1cccc(CNC(=O)CCC2CCCN(c3cc(C)nc(N(C)C)n3)C2)c1 (configuration not stated)	.	.	.	.	-11	90	72
Cc1cc(OCC(=O)Nc2ccc(S(=O)(=O)N3CCN(C)CC3)cc2)ccc1Cl	.	.	.	.	-8.3	.	.
Nc1ccc(S(=O)(=O)NC2(C(F)(F)F)NC(=O)N(Cc3ccccc3)C2=O)cc1 (configuration not stated)	.	.	.	.	.	/	/
COCCNC(=O)Cn1ccc2cc(S(=O)(=O)N3CCCCC3)ccc21	.	.	.	.	.	/	/
CC(C)c1cc(-c2cc(C(=O)NCc3ccccc3)on2)nc(NCC2CC2)n1	.	.	.	.	-8.4	92	92
NC(=O)C[N+]1(CC#CC(O)(c2ccccc2)c2ccccc2)CCCC1	.	.	.	.	-12.2	52.5	.
COc1ccccc1-c1c(C)oc2cc(OC(=O)c3ccco3)ccc2c1=O	.	.	.	.	.	/	/
C/C(=N\NC(=S)NCc1ccccc1)c1ccc2ccccc2c1OC(F)F	.	.	.	.	.	/	/
CC(C)(C)c1cc(C(=O)NCc2cc(F)cc3c2OCOC3)n(Cc2ccccc2)n1	.	.	.	.	-8.4	92	56
CC1CCCC(C)N1S(=O)(=O)c1ccc(Cl)cc1 (configuration not stated)	.	.	.	.	.	/	/
Cc1ccc(Cn2ccc(NC(=O)c3cc(C)on3)n2)cc1	.	.	.	.	.	/	/
C/C(=N\NC(=O)C1(C)CC1(Br)Br)c1cccc(NC(=O)c2ccc(C)o2)c1 (configuration not stated)	.	.	7	.	-12	92	81
CCn1ncc(/C=N\NC(=O)c2ccc3c(c2)c(C)c(C)n3Cc2ccccc2)c1C	.	.	.	.	.	/	/
C/C(=C\C=C(C#N)C#N)c1cc(C#N)c(N)o1	/	.	/	/	-8.3	62	57
Cc1cccc(OCCCC(=O)Nc2nc3ccccc3[nH]2)c1	.	.	.	.	.	/	/
CCC(C)[C@H]1CN=C(N)N1CCc1cccc2ccccc12 (some centres not stated)	.	.	.	.	.	/	/
COc1c(C)cc(Br)cc1C(=O)Nc1cccc(-c2nc3ncccc3o2)c1	.	.	.	.	-8.3	94	74
Cc1ccccc1OCC(=O)NC(=S)Nc1ccccc1N1CCN(S(C)(=O)=O)CC1	.	.	.	.	-9.1	62	.
O=C1c2ccccc2NC(c2ccc(-c3ccc(Br)cc3)o2)N1O (configuration not stated)	.	.	.	.	.	/	/
O=C(CCC1CCCN(C2C3CC4CC(C3)CC2C4)C1)NCc1ccc(F)c(F)c1 (configuration not stated)	.	.	.	.	-7.66	81.0	45.3
O=C(COC(=O)c1ccc(O)cc1)Nc1ccc2[nH]c(=O)[nH]c2c1	.	.	.	.	.	/	/
O=C(NC1CCN(Cc2ccccc2)CC1)C1COc2ccccc2O1 (configuration not stated)	.	.	.	.	-8.5	92	87
Oc1c(C=Nc2ccc(Cl)cn2)sc2ccccc12	.	.	.	.	.	/	/
Nc1ccc(C(=O)N/N=C\c2ccc(OC(=O)c3ccccc3Cl)cc2)cc1	.	.	.	.	.	/	/

Screening results (PubChem)
